# Test results published in ChEMBL document CHEMBL1921762, “Investigating the antimalarial action of 1,2,4-trioxolanes with fluorescent chemical probes” (J Med Chem, 2011).
# Calls of active or inactive are those of the source. No cut-off for these calls is given here.
# Columns and labels:
# Plasmodium falciparum [1] = experiment: Antimalarial activity against Plasmodium falciparum K1 infected in human A-positive type erythrocytes after 72 hrs by SYBR Green I assay; settings: K1, 72 h
# [2] = Binding affinity to Plasmodium falciparum calcium-transporting ATPase
# Plasmodium falciparum [3] = experiment: Induction of peroxidation of Plasmodium falciparum membrane-incorporated BODIPY at asexual stage at 250 nM after 2.5 hrs by fluorescence microscopic analysis; type: functional, organism-based
# In short: (§1)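 Cultures at each asexual stage were exposed at 37 °C for 2.5 h to 250 nM compound or 0.01% MeOH vehicle, then to 40 nM BODIPY 581/591 C11 for a further 30 min. Trophozoites were saponin-released; ring and segmenter stages were imaged in erythrocytes. Peroxidation was read as a red-to-yellow/green fluorescence shift by microscopy.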
# Plasmodium falciparum [4] = experiment: Induction of peroxidation of Plasmodium falciparum membrane-incorporated BODIPY at trophozoite stage at 250 nM after 2.5 hrs by fluorescence microscopic analysis; type: functional, organism-based
# In short: as §1
# Plasmodium falciparum [5] = experiment: Antimalarial activity against Plasmodium falciparum FCB infected in human A-positive type erythrocytes after 72 hrs by SYBR Green I assay
# Plasmodium falciparum [6] = experiment: Induction of peroxidation of Plasmodium falciparum membrane-incorporated BODIPY at 250 nM after 2.5 hrs by fluorescence microscopic analysis; type: functional, organism-based
# In short: as §1
# Plasmodium falciparum [7] = experiment: Induction of peroxidation of Plasmodium falciparum membrane-incorporated BODIPY at ring stage at 250 nM after 2.5 hrs by fluorescence microscopic analysis; type: functional, organism-based
# In short: as §1
# [8] = Drug uptake in Plasmodium falciparum assessed as accumulation in nuclear lipid bodies at 500 nM; type: ADME; settings: 0.5 µM, in the assay text read “neutral lipid bodies” for “nuclear lipid bodies”
# In short: (§2)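 Mixed-stage P. falciparum cultures (strains FCB and 7G8, grown in human A+ or AB+ erythrocytes at 37 °C in supplemented RPMI 1640 under 90% N2/5% O2/5% CO2) were exposed to 500 nM probe for 10 min in RPMI at 37 °C. Cells were washed twice with PBS, viewed directly or after 0.2% saponin release, and imaged by 100X oil-immersion epifluorescence with phase contrast.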
# [9] = Drug uptake in Plasmodium falciparum assessed as accumulation in membranous structures at 500 nM; type: ADME; settings: 0.5 µM
# In short: as §2
# Plasmodium falciparum [10] = experiment: Drug uptake in Plasmodium falciparum assessed as subcellular localization at 500 nM; type: ADME, organism-based; settings: 0.5 µM
# In short: (§3)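 Mixed-stage P. falciparum cultures were exposed to 500 nM fluorescent probe for 10 min in RPMI at 37 °C. They were washed twice with PBS, viewed directly or after 0.2% saponin release, and imaged live by epifluorescence at 100X oil immersion, with phase contrast overlay.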
# [11] = Drug uptake in Plasmodium falciparum assessed as cytoplasmic accumulation at 500 nM; type: ADME, Cytoplasm; settings: 0.5 µM
# In short: as §3
# [12] = Drug uptake in Plasmodium falciparum […] lipid bodies assessed decrease in fluorescence at 500 nM pretreated with 500 nM unlabeled compound; type: ADME; settings: 0.5 µM
# In short: (§4)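 Mid- to late trophozoite cultures were pre-treated for 10 min at 37 °C with 500 nM unlabeled trioxolane or 0.01% MeOH vehicle in warm complete medium. Medium was then replaced with 500 nM fluorescent trioxolane for 10 min. Cells were washed, saponin-released and examined by fluorescence microscopy. Labeled NLB were counted in ~10 random fields (~300 parasites per group) and normalised to parasite number. Results are % decrease versus MeOH, from 3 experiments with t test.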
# [13] = Drug uptake in Plasmodium falciparum assessed as accumulation in […] lipid bodies at 500 nM in presence of methanol; type: ADME; settings: 0.5 µM
# In short: as §4
# [14] = Drug uptake in Plasmodium falciparum assessed as accumulation in small spherical structures in digestive vacuole at 500 nM; type: ADME; settings: 0.5 µM
# In short: as §3
smiles,measurement,setting,value
CC(C)(N)CNC(=O)C[C@H]1CC[C@]2(CC1)OO[C@]1(O2)C2CC3CC(C2)CC1C3 [OZ277],IC50,Plasmodium falciparum [1],0.0025 µM
same,Ki,[2],7.9 µM
CC(C)(C)OC(=O)NCCCNC1CCC2(CC1)OOC1(O2)C2CC3CC(C2)CC1C3 (mixture of isomers),Activity,Plasmodium falciparum [3],Active
same,Activity,Plasmodium falciparum [4],Active
same,IC50,Plasmodium falciparum [5],0.0126 µM
same,Activity,Plasmodium falciparum [6],Active
same,Activity,Plasmodium falciparum [7],Active
CN(C)c1cccc2c(S(=O)(=O)OC34CC5CC(C3)C3(OCC6(CCCCC6)O3)C(C5)C4)cccc12 (mixture of isomers),Drug uptake,[8],Not Active
same,IC50,Plasmodium falciparum [5],25 µM
same,Drug uptake,[9],Not Active
C[C@@H]1CC[C@H]2[C@@H](C)C(=O)O[C@@H]3O[C@@]4(C)CC[C@@H]1[C@]32OO4 [ARTEMISININ],IC50,Plasmodium falciparum [5],0.008 µM
CN(C)c1cccc2c(S(=O)(=O)NCCCNC3CCC4(CC3)OOC3(O4)C4CC5CC(C4)CC3C5)cccc12 (mixture of isomers),Drug uptake,Plasmodium falciparum [10],Not Active
same,IC50,Plasmodium falciparum [5],0.0146 µM
same,Drug uptake,[11],Active
CN(C)c1cccc2c(S(=O)(=O)OC34CC5CC(C3)C3(OOC6(CCCCC6)O3)C(C5)C4)cccc12 (mixture of isomers),Drug uptake,[12],Not Active
same,Drug uptake,[13],Active
same,IC50,Plasmodium falciparum [5],0.0179 µM
same,Drug uptake,[14],Active
